According to ChEMBL document CHEMBL3525966, “Compartmental and enzyme kinetic modeling to elucidate the biotransformation pathway of a centrally acting antitrypanosomal prodrug” (Drug Metab Dispos, 2013):

Legend:
Liver microsome [1] = test: Prodrug conversion in human liver microsomes assessed as depletion of compound at 10 uM after 180 mins incubation by HPLC-UV chromatography; format: ADME; details: 3 h
In short: (§1)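 HLM or RLM (0.5 mg/mL) were incubated in triplicate in 100 mM phosphate pH 7.4 with 10 mM MgCl2 and an NADPH-regenerating system (1 mM NADP+, glucose 6-phosphate, G6PDH). DB868 was 10 µM. Sampled up to 180 min. Prodrug and metabolites were measured by HPLC-UV at 359 nm and expressed relative to initial prodrug; DB829 LLOQ 50 nM.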

Liver microsome [2] = test: Intrinsic clearance in human liver microsomes assessed as (Z)-N'-hydroxy-6-(5-(5-((Z)-N'-methoxycarbamimidoyl)pyridin-2-yl)furan-2-yl nicotinimidamide formation measured per mg of protein by HPLC-MS/MS analysis; format: ADME
In short: (§2)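 M1 formation kinetics: HLM or RLM (0.5 mg/mL) in phosphate pH 7.4 with MgCl2, DB868 0.1–100 µM, started with 2 mM NADPH. Run 5 min (HLM) or 10 min (RLM) under initial-rate conditions (<20% consumption) in triplicate. Quantified by HPLC/MS/MS with d6-DB868 internal standard. Fitted to a one-enzyme (HLM) or two-enzyme (RLM) Michaelis–Menten model; Clint = Vmax/Km.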

Liver microsome [3] = test: Prodrug conversion in human liver microsomes assessed as elution time at 10 uM after 180 mins incubation by HPLC-UV chromatography; format: ADME; details: 3 h; in short: as §1
Liver microsome [4] = test: Ratio of drug metabolism in […] to drug metabolism in rat hepatocytes at 10 uM after 4 hrs of incubation by HPLC-MS/MS analysis; format: ADME, cell-based, Hepatocyte
Cytochrome P450 4F1 = biological target: T1, Cytochrome P450 4F1 (Rattus norvegicus, UniProt P33274); test: Prodrug conversion assessed as rat purified CYP4F1-mediated (Z)-N'-hydroxy-6-(5-(5-((Z)-N'-methoxycarbamimidoyl)pyridin-2-yl)furan-2-yl) nicotinimidamide formation at 5 uM after 30 mins incubation by HPLC-UV chromatogram; details: purified enzyme
T1 sequence (P33274 whole entry): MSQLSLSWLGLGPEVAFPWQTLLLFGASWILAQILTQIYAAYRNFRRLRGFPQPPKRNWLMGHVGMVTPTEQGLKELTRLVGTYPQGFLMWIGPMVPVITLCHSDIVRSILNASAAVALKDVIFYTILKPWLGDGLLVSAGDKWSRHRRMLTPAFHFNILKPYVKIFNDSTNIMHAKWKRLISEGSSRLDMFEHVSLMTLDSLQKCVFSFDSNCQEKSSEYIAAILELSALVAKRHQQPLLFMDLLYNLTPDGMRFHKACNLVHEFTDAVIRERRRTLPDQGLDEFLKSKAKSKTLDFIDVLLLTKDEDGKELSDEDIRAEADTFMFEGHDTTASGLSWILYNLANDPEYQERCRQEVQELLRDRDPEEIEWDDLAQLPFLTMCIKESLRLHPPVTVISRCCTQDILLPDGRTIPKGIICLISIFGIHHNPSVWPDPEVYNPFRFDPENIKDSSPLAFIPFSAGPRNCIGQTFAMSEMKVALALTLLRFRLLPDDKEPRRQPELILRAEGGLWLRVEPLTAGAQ

[5] = Drug metabolism in sandwich-cultured rat hepatocytes assessed as (Z)-N'-hydroxy-6-(5-(5-((Z)-N'-methoxycarbamimidoyl)pyridin-2-yl)furan-2-yl)nicotinimidamide at 10 uM after 4 hrs of incubation by HPLC-MS/MS analysis; format: ADME, cell-based, Hepatocyte
In short: (§3)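 Sandwich-cultured hepatocytes were used on day 5 (human) or day 4 (rat) and rinsed with warm phenol-red-free DMEM. They were then exposed to 10 µM DB868 (0.1–0.2% DMSO) at 37°C. Medium and methanol/water cell lysates were collected at 0.5, 2, 4 and 24 h. Analytes were quantified by HPLC/MS/MS with deuterated internal standards; protein by Bradford. Replicates: 6 (human) or 4 (rat).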

[6] = Drug metabolism in sandwich-cultured rat hepatocytes assessed as DB829 at 10 uM after 24 hrs of incubation by HPLC-MS/MS analysis; format: ADME, cell-based, Hepatocyte; in short: as §3
Cytochrome P450 3A4 = Cytochrome P450 3A4 (Homo sapiens, UniProt P08684); test: Prodrug conversion assessed as human recombinant CYP3A4-mediated (Z)-N'-hydroxy-6-(5-(5-((Z)-N'-methoxycarbamimidoyl)pyridin-2-yl)furan-2-yl) nicotinimidamide formation at 5 uM after 180 mins incubation by HPLC-UV chromatogram; format: ADME; details: recombinant enzyme, 15 min, in the assay text read “15 mins” for “180 mins”
In short: (§4)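 Insect-cell-expressed human or rat P450 (with NADPH-P450 reductase, some also with cytochrome b5) at 0.1 pmol/µL in 100 mM potassium phosphate pH 7.4 with 10 mM MgCl2. DB868 (for M1) or M1 (for M2) was added at 5 µM (0.5% DMSO) and started with 2 mM NADPH. Stopped after 15 min with ice-cold acetonitrile, then HPLC-UV. Duplicate incubations.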

[7] = Drug metabolism in sandwich-cultured rat hepatocytes assessed as fold increase in DB829 at 10 uM after 2 hrs of incubation by HPLC-MS/MS analysis; format: ADME, cell-based, Hepatocyte; in short: as §3
Liver microsome [8] = test: Drug metabolism in human liver microsomes assessed as (Z)-N'-hydroxy-6-(5-(5-((Z)-N'-methoxycarbamimidoyl)pyridin-2-yl)furan-2-yl nicotinimidamide formation measured per mg of protein by HPLC-MS/MS analysis; format: ADME; in short: as §2
Cytochrome P450 2D26 = biological target: T2, Cytochrome P450 2D26 (Rattus norvegicus, UniProt P10634); test: Prodrug conversion assessed as rat recombinant CYP2D2-mediated (Z)-N'-hydroxy-6-(5-(5-((Z)-N'-methoxycarbamimidoyl)pyridin-2-yl)furan-2-yl) nicotinimidamide formation at 5 uM after 180 mins incubation by HPLC-UV chromatogram; format: ADME; details: recombinant enzyme, 15 min, in the assay text read “15 mins” for “180 mins”; in short: as §4
T2 sequence (P10634 whole entry): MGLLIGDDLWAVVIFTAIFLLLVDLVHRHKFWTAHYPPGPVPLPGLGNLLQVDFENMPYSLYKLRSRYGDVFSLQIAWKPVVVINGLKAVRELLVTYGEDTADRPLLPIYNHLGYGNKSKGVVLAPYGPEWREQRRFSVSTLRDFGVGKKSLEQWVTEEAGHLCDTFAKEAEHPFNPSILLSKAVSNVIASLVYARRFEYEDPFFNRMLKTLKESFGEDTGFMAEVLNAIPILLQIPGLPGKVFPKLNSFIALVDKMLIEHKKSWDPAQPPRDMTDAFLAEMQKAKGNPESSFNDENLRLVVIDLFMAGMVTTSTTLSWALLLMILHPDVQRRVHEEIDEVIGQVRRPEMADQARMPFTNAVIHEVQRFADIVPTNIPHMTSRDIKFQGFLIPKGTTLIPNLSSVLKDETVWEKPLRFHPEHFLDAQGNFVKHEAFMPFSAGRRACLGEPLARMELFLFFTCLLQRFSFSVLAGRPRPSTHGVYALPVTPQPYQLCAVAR

Liver microsome [9] = test: Drug metabolism in rat liver microsomes assessed as (Z)-N'-hydroxy-6-(5-(5-((Z)-N'-methoxycarbamimidoyl)pyridin-2-yl)furan-2-yl nicotinimidamide formation measured by HPLC-MS/MS analysis; format: ADME; in short: as §2
[10] = Drug metabolism in sandwich-cultured human hepatocytes assessed as fold increase in DB829 at 10 uM after 2 hrs of incubation by HPLC-MS/MS analysis; format: ADME, cell-based, Hepatocyte; in short: as §3

Cytochrome P450 3A4, sequence (P08684 whole entry): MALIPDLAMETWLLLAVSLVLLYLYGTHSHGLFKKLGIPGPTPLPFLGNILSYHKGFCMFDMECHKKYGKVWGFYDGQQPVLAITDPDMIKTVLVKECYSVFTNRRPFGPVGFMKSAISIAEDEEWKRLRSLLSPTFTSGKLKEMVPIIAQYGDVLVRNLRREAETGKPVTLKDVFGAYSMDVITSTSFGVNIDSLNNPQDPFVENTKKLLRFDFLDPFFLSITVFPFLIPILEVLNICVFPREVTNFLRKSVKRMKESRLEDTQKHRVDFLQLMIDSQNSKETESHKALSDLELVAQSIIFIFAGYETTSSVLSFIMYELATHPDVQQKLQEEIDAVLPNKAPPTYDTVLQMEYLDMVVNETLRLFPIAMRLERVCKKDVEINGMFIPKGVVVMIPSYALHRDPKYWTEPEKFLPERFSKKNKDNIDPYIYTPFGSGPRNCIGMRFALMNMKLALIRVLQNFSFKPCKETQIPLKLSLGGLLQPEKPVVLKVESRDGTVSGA

Drug metabolism (Liver microsome [1]): 100%
CLint (Liver microsome [2]): 31 µL/min/mg
Retention_time (Liver microsome [3]): 18.5 min
Ratio (Liver microsome [4]): 25
Drug metabolism (Cytochrome P450 4F1): metabolite_detected
Drug metabolism [5]: metabolite_detected
Drug metabolism [6]: metabolite_detected
Drug metabolism (Cytochrome P450 3A4): metabolite_detected
fold change (FC) [7]: 23
Vmax (Liver microsome [8]): 340 pmol/min
Drug metabolism (Cytochrome P450 2D26): metabolite_detected
Km (Liver microsome [9]): 0.5 µM
fold change (FC) [10]: 13
SMILES: CO/N=C(\N)c1ccc(-c2ccc(-c3ccc(/C(N)=N/OC)cn3)o2)nc1.Cl
